Activity calls are given as the source filed them. The rule behind the calls is not given here.
Key:
[1] = Metabolic stability in human liver microsomes assessed as compound remaining at 5 uM after 2 hrs in presence of NADPH by LC/MS/MS analysis; assay type: ADME; conditions: read-out: Stability
[2] = Selectivity index, ratio of CC50 for human HepG2 cells to EC50 for metronidazole sensitive Giardia lamblia WB trophozoites
[3] = Selectivity index, ratio of CC50 for HEK293 cells to EC50 for metronidazole sensitive Giardia lamblia WB trophozoites
Entamoeba histolytica [4] = experiment: Potency index, ratio of metronidazole EC50 to compound EC50 for metronidazole sensitive Entamoeba histolytica HM-1:IMSS trophozoites; assay type: functional
[5] = Protein binding in human plasma at 5 uM after 30 min by ultrafiltration method; assay type: ADME, cell-free; conditions: 0.5 h
Giardia intestinalis [6] = experiment: Antiparasitic activity against metronidazole sensitive Giardia lamblia WB trophozoites assessed as morphological alterations at 3 times EC50 after 48 hrs under anaerobic conditions by phase contrast microscopic analysis; assay type: functional; conditions: Giardia duodenalis
Giardia intestinalis [7] = experiment: Potency index, ratio of metronidazole EC50 to compound EC50 for metronidazole sensitive Giardia lamblia WB trophozoites; assay type: functional, Giardia duodenalis
[8] = Cytotoxicity against human HepG2 cells assessed as cell growth inhibition after 24 hrs by resazurin assay; assay type: toxicity, cell-based
Procedure, shortened: (§1)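 HEK293 (3000/well) and HepG2 (5000/well) cells cultured 24 h in DMEM with 10% FBS at 37 °C, 5% CO2. Compound dilution series added, top concentration 100 μM, 0.5% final DMSO, for 24 h. Then 5 μM resazurin added for 2 h at 37 °C. 1% Triton X-100 served as the lysis control.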

[9] = Cytotoxicity against HEK293 cells assessed as cell growth inhibition after 24 hrs by resazurin assay; assay type: toxicity, cell-based; conditions: human; procedure, shortened: as §1
[10] = Antiparasitic activity against metronidazole sensitive Clostridium difficile 630 ATCC BAA-1382 after 24 hrs by broth microdilution method; assay type: functional, Clostridioides difficile 630; conditions: Clostridioides difficile, ATCC BAA-1382, 24 h
Procedure, shortened: (§2)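 C. difficile 630 and NAP1/027 grown anaerobically overnight in BHIS at 37 °C, diluted 40-fold, grown ~4.5 h to mid-log (OD600 0.4–0.6). Final inoculum 5 × 10^5 CFU/mL in BHIS against two-fold dilutions, 64 to 0.03 μg/mL, 3% maximum DMSO, in pre-reduced plates (5% H2, 10% CO2, 85% N2). Incubated 24 h at 37 °C. MIC is the lowest concentration without visible growth. Median of replicates reported.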

Entamoeba histolytica [11] = experiment: Antiparasitic activity against metronidazole sensitive Entamoeba histolytica HM-1:IMSS trophozoites after 24 to 48 hrs under anaerobic conditions by Celltiter-Glo assay; assay type: functional
Procedure, shortened: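 Axenic log-phase trophozoites in TYI-S-33 with penicillin and streptomycin, 5000 parasites per well. Tested over a final 8-point three-fold series, 0.01–25 μM. Incubated 24–48 h at 37 °C in anaerobe gas pouches. Viable cells measured by ATP bioluminescence (CellTiter-Glo) in triplicate to give EC50.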

Clostridioides difficile = experiment: Antiparasitic activity against Clostridium difficile NAP1/027 ATCC BAA-1803 after 24 hrs by broth microdilution method; assay type: functional; conditions: NAP1/027 ATCC BAA-1803, 24 h; procedure, shortened: as §2
Giardia intestinalis [12] = experiment: Potency index, ratio of metronidazole EC50 to compound EC50 for metronidazole resistant Giardia lamblia 713M3 trophozoites; assay type: functional, Giardia duodenalis

## Cn1c([N+](=O)[O-])cnc1C(=O)NCc1ccc(F)cc1
[1]
  remaining at 2 h, 5 µM: 88%
[2]
  Ratio CC50/EC50: >29
[3]
  Ratio CC50/EC50: >29

## O=C(NC1CCCCC1)c1ncc([N+](=O)[O-])[nH]1
[2]
  Ratio CC50/EC50: >167
[3]
  Ratio CC50/EC50: >167
Entamoeba histolytica [4]
  Ratio EC50: 2 - 3

## O=C(NCc1ccc(F)cc1)c1ncc([N+](=O)[O-])[nH]1
[5]
  PPB: > 99%
Giardia intestinalis [6]
  Activity: Active
[1]
  remaining at 2 h, 5 µM: 94%
[2]
  Ratio CC50/EC50: >250
[3]
  Ratio CC50/EC50: >250

## CC(NC(=O)c1ncc([N+](=O)[O-])[nH]1)c1ccc(F)cc1 (stereo unspecified)
[2]
  Ratio CC50/EC50: >250
[3]
  Ratio CC50/EC50: >250
Entamoeba histolytica [4]
  Ratio EC50: 2 - 3

## NC(=O)c1nc([N+](=O)[O-])cn1Cc1ccc(OC(F)(F)F)cc1
[2]
  Ratio CC50/EC50: >22
[3]
  Ratio CC50/EC50: >22

## NC(=O)c1nc([N+](=O)[O-])cn1Cc1cccc(OC(F)(F)F)c1
[2]
  Ratio CC50/EC50: >12
[3]
  Ratio CC50/EC50: >12

## O=C(NO)c1nc([N+](=O)[O-])cn1Cc1ccc(OC(F)(F)F)cc1
[2]
  Ratio CC50/EC50: >20

## O=C(c1ncc([N+](=O)[O-])[nH]1)N1CCCC1
[2]
  Ratio CC50/EC50: >29
[3]
  Ratio CC50/EC50: >29

## Cn1c([N+](=O)[O-])cnc1C(=O)N1CCOCC1
[1]
  remaining at 2 h, 5 µM: 97%
[2]
  Ratio CC50/EC50: >63
Giardia intestinalis [7]
  Ratio EC50: 4
[3]
  Ratio CC50/EC50: >63

## NC(=O)c1nc([N+](=O)[O-])cn1CC1CC1
[8]
  CC50 at 24 h: > 100 µM
[9]
  CC50 at 24 h: > 100 µM
[10]
  MIC: > 64 µg/mL
Entamoeba histolytica [11]; read-out: EC50
  EC50: > 50 µM
Entamoeba histolytica [11]; read-out: pEC50 (converted)
  EC50: > 50.1 µM
Clostridioides difficile
  MIC: > 64 µg/mL

## CNC(=O)c1ncc([N+](=O)[O-])[nH]1
[2]
  Ratio CC50/EC50: >10
[3]
  Ratio CC50/EC50: >10

## Cn1c([N+](=O)[O-])cnc1C(=O)NC1CC1
[2]
  Ratio CC50/EC50: >29
[3]
  Ratio CC50/EC50: >29

## O=C(c1ncc([N+](=O)[O-])[nH]1)N1CCOCC1
[1]
  remaining at 2 h, 5 µM: 100%
[2]
  Ratio CC50/EC50: >11
[3]
  Ratio CC50/EC50: >11

## NNC(=O)c1nc([N+](=O)[O-])cn1Cc1ccc(OC(F)(F)F)cc1
[2]
  Ratio CC50/EC50: >13
[3]
  Ratio CC50/EC50: >13

## O=C(NC1CC1)c1ncc([N+](=O)[O-])[nH]1
[2]
  Ratio CC50/EC50: >20
[3]
  Ratio CC50/EC50: >20

## CN(C)C(=O)c1ncc([N+](=O)[O-])n1C
[2]
  Ratio CC50/EC50: >42
[3]
  Ratio CC50/EC50: >42

## CCOC(=O)c1nc([N+](=O)[O-])cn1Cc1ccc(OC(F)(F)F)cc1
[2]
  Ratio CC50/EC50: >17
[3]
  Ratio CC50/EC50: >17

## Cc1ccc(CCNC(=O)c2ncc([N+](=O)[O-])[nH]2)cc1
[2]
  Ratio CC50/EC50: >1000
[3]
  Ratio CC50/EC50: >1000
Entamoeba histolytica [4]
  Ratio EC50: 2 - 3

## CN(CCO)C(=O)c1ncc([N+](=O)[O-])[nH]1
[2]
  Ratio CC50/EC50: >4
[3]
  Ratio CC50/EC50: >4

## O=C(NCc1cccc(OC(F)(F)F)c1)c1ncc([N+](=O)[O-])[nH]1
[2]
  Ratio CC50/EC50: >500
[3]
  Ratio CC50/EC50: >500

## O=C(NCc1ccc(OC(F)(F)F)cc1)c1ncc([N+](=O)[O-])[nH]1
[3]
  Ratio CC50/EC50: >500

## Cc1ncc([N+](=O)[O-])n1CCO [METRONIDAZOLE]
[1]
  remaining at 2 h, 5 µM: 100%

## CN(C)C(=O)c1nc([N+](=O)[O-])cn1Cc1ccc(OC(F)(F)F)cc1
[2]
  Ratio CC50/EC50: >37
[3]
  Ratio CC50/EC50: >37

## Cn1c([N+](=O)[O-])cnc1C(=O)NCc1ccccn1
Giardia intestinalis [12]
  Ratio EC50: 3 - 12
[2]
  Ratio CC50/EC50: >63
Giardia intestinalis [7]
  Ratio EC50: 4
[3]
  Ratio CC50/EC50: >63

## Cn1c([N+](=O)[O-])cnc1C(=O)NC1CCCCC1
Giardia intestinalis [12]
  Ratio EC50: 3 - 12
[2]
  Ratio CC50/EC50: >20
[3]
  Ratio CC50/EC50: >20

## NC(=O)c1nc([N+](=O)[O-])cn1Cc1ccccn1
[2]
  Ratio CC50/EC50: >3.7
[3]
  Ratio CC50/EC50: >3.7

## Cc1ccc(CCNC(=O)c2ncc([N+](=O)[O-])n2C)cc1
[2]
  Ratio CC50/EC50: >36
[3]
  Ratio CC50/EC50: >36

## Cn1c([N+](=O)[O-])cnc1C(=O)N1CCCC1
Giardia intestinalis [12]
  Ratio EC50: 3 - 12
[2]
  Ratio CC50/EC50: >34
[3]
  Ratio CC50/EC50: >34

## CNC(=O)c1nc([N+](=O)[O-])cn1Cc1ccc(OC(F)(F)F)cc1
[2]
  Ratio CC50/EC50: >29
[3]
  Ratio CC50/EC50: >29

## O=C(NCc1ccccn1)c1ncc([N+](=O)[O-])[nH]1
[2]
  Ratio CC50/EC50: >14
[3]
  Ratio CC50/EC50: >14

## CN(C)C(=O)c1ncc([N+](=O)[O-])[nH]1
[2]
  Ratio CC50/EC50: >12
[3]
  Ratio CC50/EC50: >12
Entamoeba histolytica [4]
  Ratio EC50: 2 - 3

## CC(NC(=O)c1ncc([N+](=O)[O-])n1C)c1ccc(F)cc1 (stereo unspecified)
Giardia intestinalis [12]
  Ratio EC50: 3 - 12
[2]
  Ratio CC50/EC50: >34
[3]
  Ratio CC50/EC50: >34

Reference: ChEMBL document CHEMBL3856206, “Nitroimidazole carboxamides as antiparasitic agents targeting Giardia lamblia, Entamoeba histolytica and Trichomonas vaginalis” (Eur J Med Chem, 2016)
